Test results taken from ChEMBL document CHEMBL1141390, “20S-protopanaxadiol-induced programmed cell death in glioma cells through caspase-dependent and -independent pathways” (J Nat Prod, 2007).
Calls of active or inactive are those of the source. The calls are words filed in the database; no cut-off is given here. Residues, ends and D or L forms follow the SMILES beside them. *: point of attachment. Cbz = O=C(OCc1ccccc1)*; CH2F = FC*

Assays:
[1] = system: SF-188; experiment: Inhibition of cycloheximide-induced apoptosis in human SF188 cells; type: functional, cell-based
[2] = system: SF-188; experiment: Inhibition of 20S-protopanaxadiol-induced activation of caspases in human SF188 cells; type: cell-based
[3] = system: SF-188; experiment: Inhibition of TNF-alpha-induced apoptosis in human SF188 cells; type: functional, cell-based
[4] = system: SF-188; experiment: Inhibition of 20S-protopanaxadiol-induced apoptosis in human SF188 cells after 8 hrs by MTT assay; type: functional; set-up: scale not given: the % may be the effect or the level left
How it was run: (§1)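 SF188 cells were seeded at 2.5 × 10^5/mL 24 h before use. For the inhibitor arm, cells were pretreated for 2 h with various concentrations of Z-VAD-FMK, then 43.4 µM compound was added. Viability was read by MTT assay 8 h after compound addition.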

[5] = target: T1, Caspase-7 (Homo sapiens) (UniProt P55210); experiment: Activation of caspase 7 in human SF188 cells at 108.4 uM; type: cell-based; details: SF-188
T1 sequence (whole entry): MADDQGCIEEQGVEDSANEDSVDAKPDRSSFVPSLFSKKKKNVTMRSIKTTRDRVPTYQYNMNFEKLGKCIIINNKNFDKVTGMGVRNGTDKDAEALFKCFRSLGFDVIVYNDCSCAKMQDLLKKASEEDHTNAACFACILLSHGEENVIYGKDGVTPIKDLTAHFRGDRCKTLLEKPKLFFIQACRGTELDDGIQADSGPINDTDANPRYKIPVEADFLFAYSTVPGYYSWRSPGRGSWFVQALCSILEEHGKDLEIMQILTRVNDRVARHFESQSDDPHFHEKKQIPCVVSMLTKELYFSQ
How it was run: (§2)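 Western blot of SF188 lysates after treatment with 108.4 µM compound, sampled at different time points or at different concentrations. 50 µg total protein loaded per lane. Pro-caspase and cleaved (active) caspase bands were detected, with actin as loading control.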

[6] = system: U-87 MG; experiment: Induction of autophagy in human U87MG cells by MDC staining at 43.4 uM after 4 hrs; type: functional, cell-based; details: U-87MG ATCC
How it was run: (§3)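 SF188 and U87MG cells were treated with 43.4 or 108.4 µM compound for 4 h. Autophagic vacuoles were then visualized by monodansylcadaverine (MDC) staining.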

[7] = Cytotoxicity against human SF188 cells at 43.4 uM after 24 hrs by MTT assay; type: cell-based; details: sf-188, 24 h
How it was run: (§4)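 Glioma cells seeded at 2.5 × 10^5/mL 24 h before treatment, then exposed to a range of concentrations for 24 h. Viability was measured by MTT assay, and cell death was read from the 24 h dose-response curve.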

[8] = system: SF-188; experiment: Cell viability of human SF188 cells in presence of tBHQ, Z-VAD-FMK; type: functional
[9] = Cytotoxicity against human U87MG cells after 24 hrs; type: cell-based, U-87MG ATCC; details: U-87 MG; how it was run: as §4
[10] = Cytotoxicity against human U87MG cells at 108.4 uM after 24 hrs by MTT assay; type: cell-based; details: u-87mg atcc; how it was run: as §4
[11] = system: U-87MG ATCC; experiment: Activation of caspases in human U87MG cells; type: cell-based
How it was run: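 Western blot of U87MG cells treated with 108.4 µM compound for up to 9 h, probing pro- and cleaved caspases-8 and -3. 50 µg protein per lane. Lysate from treated SF188 cells served as positive control and actin as loading control.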

[12] = system: SF-188; experiment: Cell viability in human SF188 cells in presence of tBHQ at 86.8 uM; type: functional
[13] = system: U-87 MG; experiment: Induction of apoptosis in human U87MG cells at 108.4 uM within 7 hrs; type: functional, U-87MG ATCC
How it was run: (§5)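 SF188 or U87MG cells were treated with 108 µM compound and stained by TUNEL (ApopTag). Apoptotic cells were counted as % TUNEL-positive: at 3 h for SF188, at 7 h for U87MG. Untreated cells served as controls.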

[14] = target: Caspase-8 (Homo sapiens) (UniProt Q14790); experiment: Activation of caspase 8 in human SF188 cells at 108.4 uM; type: cell-based; details: SF-188; how it was run: as §2
Sequence of Caspase-8 (Homo sapiens) (Q14790 217-374 limits assumed): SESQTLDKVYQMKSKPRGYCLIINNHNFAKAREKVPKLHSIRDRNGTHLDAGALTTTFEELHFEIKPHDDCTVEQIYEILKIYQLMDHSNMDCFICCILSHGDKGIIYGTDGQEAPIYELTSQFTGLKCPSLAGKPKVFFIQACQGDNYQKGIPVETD
Sequence of Caspase-8 (Homo sapiens) (Q14790 385-479 limits assumed): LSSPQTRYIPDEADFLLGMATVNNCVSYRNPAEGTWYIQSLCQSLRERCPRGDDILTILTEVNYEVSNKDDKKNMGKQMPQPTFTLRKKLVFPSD

[15] = system: SF-188; experiment: Induction of apoptosis in human SF188 cells at 108.4 uM within 3 hrs; type: functional; how it was run: as §5
[16] = system: U-87 MG; experiment: Increase in superoxide anion level in human U87MG cells after 2 hrs; type: functional, cell-based; details: U-87MG ATCC
How it was run: (§6)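 Superoxide anion was measured by dihydroethidine (HE) fluorescence using flow cytometry in SF188 or U87MG cells 2 h after treatment at several concentrations. Result is reported as the percentage of HE-positive cells.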

[17] = system: SF-188; experiment: Induction of autophagy in human SF188 cells by MDC staining at 108.4 uM after 4 hrs; type: functional, cell-based; how it was run: as §3
[18] = system: SF-188; experiment: Reduction of Akt phosphorylation in human SF188 cells after 5 hrs; type: cell-based
[19] = Cytotoxicity against human SF188 cells at 108.4 uM within 10 hrs by MTT assay; type: cell-based; details: sf-188, 10 h
How it was run: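 Cells seeded at 2.5 × 10^5/mL 24 h beforehand were treated with 108.4 µM. Viability was measured by MTT assay at 1, 4, 6, 8, 10 and 24 h after treatment.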

[20] = target: T2, Caspase-9 (Homo sapiens) (UniProt P55211); experiment: Activation of caspase 9 in human SF188 cells at 108.4 uM; type: cell-based; details: SF-188; how it was run: as §2
T2 sequence (whole entry): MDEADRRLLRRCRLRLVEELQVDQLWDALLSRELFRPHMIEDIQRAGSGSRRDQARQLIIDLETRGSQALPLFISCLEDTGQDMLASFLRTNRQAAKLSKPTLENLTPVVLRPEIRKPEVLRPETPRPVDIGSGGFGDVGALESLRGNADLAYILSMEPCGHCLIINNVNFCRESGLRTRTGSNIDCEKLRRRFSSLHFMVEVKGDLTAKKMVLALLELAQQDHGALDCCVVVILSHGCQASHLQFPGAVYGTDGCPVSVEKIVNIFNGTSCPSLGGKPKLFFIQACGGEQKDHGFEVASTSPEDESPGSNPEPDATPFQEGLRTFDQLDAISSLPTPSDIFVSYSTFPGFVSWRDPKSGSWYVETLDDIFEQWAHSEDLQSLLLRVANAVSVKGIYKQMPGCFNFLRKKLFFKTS

[21] = system: SF-188; experiment: Cell viability in human SF188 cells; type: functional; how it was run: as §1
[22] = system: SF-188; experiment: Increase in superoxide anion level in human SF188 cells after 2 hrs; type: functional, cell-based; how it was run: as §6
[23] = target: T3, Caspase-3 (Homo sapiens) (UniProt P42574); experiment: Activation of caspase 3 in human SF188 cells at 108.4 uM; type: cell-based; details: SF-188; how it was run: as §2
T3 sequence (whole entry): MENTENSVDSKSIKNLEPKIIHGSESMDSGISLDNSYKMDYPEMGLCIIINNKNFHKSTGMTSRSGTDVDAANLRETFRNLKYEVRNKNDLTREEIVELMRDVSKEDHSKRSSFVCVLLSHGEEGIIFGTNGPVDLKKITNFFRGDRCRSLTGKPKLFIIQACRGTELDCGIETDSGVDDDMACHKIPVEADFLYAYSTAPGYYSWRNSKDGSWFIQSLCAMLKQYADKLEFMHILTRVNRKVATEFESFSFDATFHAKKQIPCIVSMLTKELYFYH

[24] = system: U-87MG ATCC; experiment: Reduction of Akt phosphorylation in human U87MG cells after 7 hrs; type: cell-based
[25] = system: U-87 MG; experiment: Induction of autophagy in human U87MG cells by MDC staining at 108.4 uM after 4 hrs; type: functional, cell-based; details: U-87MG ATCC; how it was run: as §3
[26] = Cytotoxicity against human SF188 cells after 24 hrs; type: cell-based; details: SF-188, 24 h; how it was run: as §4
[27] = system: SF-188; experiment: Induction of autophagy in human SF188 cells by MDC staining at 43.4 uM after 4 hrs; type: functional, cell-based; how it was run: as §3
[28] = system: SF-188; experiment: Cell viability in human SF188 cells in presence of Z-VAD-FMK; type: functional

Which Activity [1] does the source give for `CC(C)[C@H](NC(=O)OCc1ccccc1)C(=O)N[C@@H](C)C(=O)N[C@@H](CC(=O)O)C(=O)CF` (Cbz-Val-Ala-Asp-CH2F) here?
The Activity was “Active”.

And the Activity [2]?
Its Activity is “Active”.

And the Activity [3]?
The Activity was “Active”.

What about the Activity [4] of the same compound?
The Activity was 44.72%.

What does the source list for `CC(C)=CCC[C@](C)(O)[C@H]1CC[C@]2(C)[C@@H]1[C@H](O)C[C@@H]1[C@@]3(C)CC[C@H](O)C(C)(C)[C@@H]3CC[C@]12C`?
Activity [5]: Active; Activity [6]: Active; Activity [7]: 100%; Activity [8]: 89.4%; IC50 [9]: 38 µM; Activity [10]: 90%; Activity [11]: inactive; Activity [12]: 30.46%; Activity [13]: 51.01%; Activity [14]: Active; Activity [15]: 42.67%; Activity [16]: Active; Activity [17]: Active; Activity [18]: inactive; Activity [19]: 90%; Activity [20]: Active; Activity [21]: 16.5%; Activity [22]: Active; Activity [23]: Active; Activity [24]: Dose-dependent effect; Activity [25]: Active; IC50 [26]: 24 µM; Activity [27]: Active; Activity [28]: 36%
